The source made the active and inactive calls. No cut-off for these calls is given here.
Experiments:
[1] = tested on: Priestia megaterium; experiment: Antibacterial activity against Bacillus megaterium at 1 ug/uL by agar diffusion assay; format: functional
Summary of the method: (§1)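 Filter-disk agar diffusion. 50 µL of test solution is applied to a sterile 9 mm disk, and the disk is air-dried. Disks sit on an agar medium suited to each organism, and the plate is sprayed with a suspension of that organism. Incubation is at 28 °C overnight. The radius of the inhibition zone is read in mm.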

[2] = tested on: Priestia megaterium; experiment: Antibacterial activity against Bacillus megaterium at 5 ug/uL by agar diffusion assay; format: functional; summary of the method: as §1
[3] = tested on: [Chlorella] fusca; experiment: Antimicrobial activity against Chlorella fusca at 1 ug/uL by agar diffusion assay; format: functional, organism-based; settings: Scenedesmus fuscus; summary of the method: as §1
[4] = tested on: [Chlorella] fusca; experiment: Antimicrobial activity against Chlorella fusca at 5 ug/uL by agar diffusion assay; format: functional; settings: for Activity: Scenedesmus fuscus; summary of the method: as §1
[5] = tested on: Microbotryum violaceum; experiment: Antimicrobial activity against Micobotryum violaceum at 1 ug/uL by agar diffusion assay; format: functional, organism-based; summary of the method: as §1
[6] = tested on: Microbotryum violaceum; experiment: Antimicrobial activity against Micobotryum violaceum at 5 ug/uL by agar diffusion assay; format: functional; summary of the method: as §1

| Compound | Activity [1] | Activity [2] | Activity [3] | Activity [4] | Activity [5] | Activity [6] | inhibition zone (IZ) [1] | inhibition zone (IZ) [2] | inhibition zone (IZ) [4] | inhibition zone (IZ) [6] |
| --- | --- | --- | --- | --- | --- | --- | --- | --- | --- | --- |
| CC(C)=CCc1c(C)c2c3c(c1O)C(=O)c1c(O)cc4c(c1[C@]31O[C@H](C2)C(C)(C)O1)C=CC(C)(C)O4 | inactive | inactive | inactive | inactive | inactive | inactive | – | – | – | – |
| O=c1c2cc(O)ccc2oc2cccc(O)c12 | – | – | inactive | – | inactive | – | 9 mm | 12 mm | 10 mm | 12 mm |
| CC(C)=CCc1c(C)cc(O)c2c(O)c3c(cc12)[C@]1(CC=C(C)C)C[C@H](O)C(C)(C)[C@@H](C3=O)C1=O [HARUNMADAGASCARIN D] | inactive | – | inactive | inactive | inactive | inactive | – | 10 mm | – | – |
| COC1c2c(CC=C(C)C)c(C)cc(O)c2C(=O)c2c(O)cc3c(c21)CC(C(C)(C)O)O3 (stereo not given) [KENGANTHRANOL C] | – | – | inactive | inactive | inactive | inactive | 6 mm | 10 mm | – | – |
| CC(C)=CCc1c(C)c(CC=C(C)C)c2c(c1O)C(=O)c1c(O)cc(O)c(CC=C(C)C)c1C2 | inactive | inactive | inactive | inactive | inactive | inactive | – | – | – | – |
